Results from ChEMBL document CHEMBL2169757, “Discovery, synthesis, and biological evaluation of a novel group of selective inhibitors of filoviral entry” (J Med Chem, 2011).
Activity calls are given as the source filed them. The rule behind the calls is not given here.

Key:
Type in all cases: cell-based
HEK-293T [1] = test: Cytotoxicity against human 293T cells infected with Ebolavirus GP pseudotyped in HIV virions assessed as cell death at 60 uM
How it was run: (§1)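 Compounds at 60 μM final were mixed with Ebola GP-pseudotyped HIV luciferase virions and added to 293T cells. Cell morphology and growth were checked by light microscopy at 24 and 48 h post-infection. Vehicle was DMSO at 0.1~0.2% final.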

293T [2] = test: Inhibition of compound-pretreated Ebolavirus GP pseudotyped in HIV virions infected in human 293T cells assessed as viral-cell entry at 60 uM after 48 hrs by luciferase gene assay relative to DMSO-treated control; parameters: scale not given: the % may be the effect or the level left; conditions: Zaire ebolavirus
How it was run: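 Ebola GP-pseudotyped HIV luciferase virions were mixed with compound (60 μM final) before infecting 293T cells. Medium was changed after overnight incubation, and luciferase was read from lysates at 48 h. Result is % infectivity relative to DMSO vehicle (0.1~0.2% final).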

293T [3] = test: Inhibition of compound-pretreated VSV GP pseudotyped in HIV virions infected in human 293T cells assessed as inhibition of viral-cell entry after 48 hrs by luciferase gene assay relative to DMSO-treated control; conditions: Vesicular stomatitis virus
HeLa [4] = test: Inhibition of compound-pretreated Marburg GP pseudotyped in HIV virions infected in human HeLa cells assessed as inhibition of viral-cell entry at 60 uM after 48 hrs by luciferase gene assay relative to DMSO-treated control; conditions: Marburgvirus
How it was run: (§2)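 HIV luciferase virions pseudotyped with Marburg GP (Lake Victoria) were preincubated with compound (60 μM final), then added to 293T, HeLa or A549 cells. Medium was replaced after overnight incubation, and lysates were read for luciferase at 48 h. Values are % of DMSO control, mean ± standard error of three independent experiments.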

[5] = (§3) Inhibition of compound-pretreated Ebolavirus GP pseudotyped in HIV virions infected in human 293T cells assessed as inhibition of viral-cell entry after 48 hrs by luciferase gene assay relative to DMSO-treated control; conditions: Zaire ebolavirus, HEK-293T
How it was run: (§4)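 Pseudotypes were briefly preincubated with compound at room temperature, then added to 293T or HeLa cells seeded the day before. Medium was replaced after overnight incubation, and cells were lysed at 48 h for firefly luciferase reading. Single point was 30 μM; curves spanned 3.75–120 or 3.75–60 μM. Infectivity was taken as % of DMSO control, from 3–5 independent experiments.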

293T [6] = test: as §3; conditions: Zaire ebolavirus; how it was run: as §4
A549 = test: Inhibition of compound-pretreated Marburg GP pseudotyped in HIV virions infected in human A549 cells assessed as inhibition of viral-cell entry at 60 uM after 48 hrs by luciferase gene assay relative to DMSO-treated control; conditions: Marburgvirus; how it was run: as §2
HeLa [7] = test: (§5) Inhibition of compound-pretreated Ebolavirus GP pseudotyped in HIV virions infected in human HeLa cells assessed as inhibition of viral-cell entry after 48 hrs by luciferase gene assay relative to DMSO-treated control; conditions: Zaire ebolavirus; how it was run: as §4
[8] = as §5; conditions: Zaire ebolavirus; how it was run: as §4
HeLa [9] = test: Inhibition of compound-pretreated VSV GP pseudotyped in HIV virions infected in human HeLa cells assessed as inhibition of viral-cell entry after 48 hrs by luciferase gene assay relative to DMSO-treated control; conditions: Vesicular stomatitis virus
293T [10] = test: Inhibition of compound-pretreated Marburg GP pseudotyped in HIV virions infected in human 293T cells assessed as inhibition of viral-cell entry at 60 uM after 48 hrs by luciferase gene assay relative to DMSO-treated control; conditions: Marburgvirus; how it was run: as §2
HEK-293T [11] = test: Cytotoxicity against human 293T cells infected with Ebolavirus GP pseudotyped in HIV virions assessed as effect on cell morphology at 60 uM; how it was run: as §1
HEK-293T [12] = test: Cytotoxicity against human 293T cells infected with Ebolavirus GP pseudotyped in HIV virions assessed as effect on cell growth at 60 uM; how it was run: as §1
293T [13] = test: Inhibition of compound-pretreated Ebolavirus GP pseudotyped in HIV virions infected in human 293T cells assessed as inhibition of viral-cell entry at 30 uM after 48 hrs by luciferase gene assay relative to DMSO-treated control; conditions: Zaire ebolavirus; how it was run: as §4
293T [14] = test: Inhibition of compound-pretreated VSV GP pseudotyped in HIV virions infected in human 293T cells assessed as inhibition of viral-cell entry at 120 uM after 48 hrs by luciferase gene assay relative to DMSO-treated control; conditions: Vesicular stomatitis virus
HeLa [15] = test: Inhibition of compound-pretreated Ebolavirus GP pseudotyped in HIV virions infected in human HeLa cells assessed as inhibition of viral-cell entry at 30 uM after 48 hrs by luciferase gene assay relative to DMSO-treated control; conditions: Zaire ebolavirus; how it was run: as §4
HeLa [16] = test: Inhibition of compound-pretreated VSV GP pseudotyped in HIV virions infected in human HeLa cells assessed as inhibition of viral-cell entry at 120 uM after 48 hrs by luciferase gene assay relative to DMSO-treated control; conditions: Vesicular stomatitis virus

O=C(CBr)NCc1cc(-c2ccc(Br)cc2)no1
Activity (HEK-293T [1]): Toxic

CCN(CC)CC(=O)NCc1cc(-c2c(F)c(F)c(F)c(F)c2F)no1
Activity (293T [2]): 52%

CCN(CC)CC(=O)NCc1cn(-c2ccccc2Br)nn1
Activity (293T [2]): 19%

O=C(NCc1cc(-c2ccc(Br)cc2)no1)c1ccccc1
Activity (293T [2]): 82%

COc1ccc(-c2cc(CNC(=O)[C@H](Cc3ccccc3)NC(=O)OC(C)(C)C)on2)cc1
Activity (293T [2]): 188%

CCN(CC)CC(=O)NCc1cc(-c2ccc(Cl)cc2)no1
Activity (293T [2]): 17%

CCN(CC)CC(=O)NCc1cc(-c2ccc(O)cc2)no1
Activity (293T [2]): 132%

CCN(CC)CC(=O)NCc1cc(-c2ccc(I)cc2)no1
inhibition (293T [3]): inactive
inhibition (HeLa [4]): Active
IC50 [5]: 2.5 µM
inhibition (293T [6]): Dose-dependent effect
inhibition (A549): Active
inhibition (HeLa [7]): Dose-dependent effect
IC50 [8]: 2.5 µM
inhibition (HeLa [9]): inactive
inhibition (293T [10]): Active
Activity (293T [2]): 6%

CCCCCCCn1cc(CNC(=O)CN(CC)CC)nn1
Activity (293T [2]): 60%

COc1ccc(-c2cc(CNC(=O)CBr)on2)cc1
Activity (293T [2]): 121%

CCN(CC)CC(=O)NCc1cn(-c2ccc(Br)cc2)nn1
Activity (293T [2]): 18%

CCN(CC)CC(=O)NCc1cn(-c2c(Cl)cc(Cl)cc2Cl)nn1
Activity (293T [2]): 33%

CCN(CC)CC(=O)NCc1cc(-c2ccc(OC)c(I)c2)no1
Activity (293T [2]): 4%

COc1ccc(-c2cc(CNC(=O)[C@@H](NC(=O)OCc3ccccc3)C3CCCN3C(=O)OCc3ccccc3)on2)cc1 (stereo not given in full)
Activity (293T [2]): 254%

CCN(CC)CC(=O)NCc1cn(-c2ccc(I)cc2)nn1
inhibition (293T [3]): inactive
inhibition (HeLa [4]): > 90%
IC50 [5]: 5 µM
inhibition (293T [6]): Dose-dependent effect
inhibition (A549): > 90%
inhibition (HeLa [7]): Dose-dependent effect
IC50 [8]: 5 µM
inhibition (HeLa [9]): inactive
inhibition (293T [10]): Active
Activity (293T [2]): 4%

CCN(CC)CC(=O)NCc1cn(-c2cccc(OC)c2)nn1
Activity (293T [2]): 90%

CCN(CC)CC(=O)NCc1cc(-c2cccc([N+](=O)[O-])c2)no1
Activity (293T [2]): 37%

CCN(CC)CC(=O)NCc1cc(-c2cccc(OC)c2)no1
inhibition (293T [3]): inactive
IC50 [5]: 10 µM
inhibition (293T [6]): Dose-dependent effect
inhibition (HeLa [7]): Dose-dependent effect
IC50 [8]: 10 µM
inhibition (HeLa [9]): inactive
Activity (293T [2]): 4%

CCN(CC)CC(=O)NCc1cc(-c2ccccc2OC)no1
Activity (293T [2]): 87%

COc1ccc(-c2cc(CNC(=O)OCC(C)C)on2)cc1
Activity (293T [2]): 118%

CCN(CC)CC(=O)NCc1cc(-c2ccccc2)no1
Activity (293T [2]): 181%

CCCc1cc(CNC(=O)CN(CC)CC)on1
Activity (293T [2]): 102%

CCN(CC)CC(=O)NCc1cn(-c2ccc(Cl)cc2)nn1
Activity (293T [2]): 105%

CCN(CC)CC(=O)NCc1cc(-c2ccc(C(F)(F)F)cc2)no1
Activity (293T [2]): 24%

COc1ccc(-c2cc(CNC(=O)[C@H](CS)NC(C)=O)on2)cc1
Activity (HEK-293T [11]): Non-toxic
Activity (293T [2]): 421%
Activity (HEK-293T [12]): Non-toxic

CC(=O)NCc1cc(-c2ccc(Br)cc2)no1
Activity (HEK-293T [11]): Non-toxic
Activity (293T [2]): 105%
Activity (HEK-293T [12]): Non-toxic

COc1ccc(-c2cc(CNC(=O)[C@H](CC(=O)OCc3ccccc3)NC(=O)OC(C)(C)C)on2)cc1
Activity (293T [2]): 118%

CCN(CC)CC(=O)NCc1cn(-c2ccccc2[N+](=O)[O-])nn1
Activity (293T [2]): 66%

CCN(CC)CC(=O)NCc1cn(-c2ccc(OC)cc2)nn1
Activity (293T [2]): 58%

CCN(CC)CC(=O)NCc1cc(-c2ccc(OC)cc2)no1
inhibition (293T [13]): > 50%
inhibition (HeLa [4]): 20%
IC50 [5]: 30 µM
inhibition (293T [6]): Dose-dependent effect
inhibition (293T [14]): inactive
inhibition (A549): 20%
inhibition (HeLa [15]): > 50%
inhibition (HeLa [7]): Dose-dependent effect
IC50 [8]: 30 µM
inhibition (293T [10]): 20%
Activity (293T [2]): 56%
inhibition (HeLa [16]): inactive

CCN(CC)CC(=O)NCc1cc(-c2ccc(C)cc2)no1
Activity (HEK-293T [11]): Non-toxic
Activity (293T [2]): 381%
Activity (HEK-293T [12]): Non-toxic

CCN(CC)CC(=O)NCc1cn(-c2c(Br)cc(Br)cc2Br)nn1
inhibition (293T [3]): inactive
IC50 [5]: 5 µM
inhibition (293T [6]): Dose-dependent effect
inhibition (HeLa [7]): Dose-dependent effect
IC50 [8]: 5 µM
inhibition (HeLa [9]): inactive
Activity (293T [2]): 3%

CCN(CC)CC(=O)NCc1cn(-c2cccc(I)c2)nn1
Activity (293T [2]): 111%

CCN(CC)CC(=O)NCc1cc(-c2c(C)cccc2C)no1
Activity (293T [2]): 59%

CC(C)C(=O)NCc1cc(-c2ccc(Br)cc2)no1
Activity (293T [2]): 116%

CCN(CC)CC(=O)NCc1cc(-c2ccc(Br)cc2)no1
Activity (293T [2]): 30%

CCC(=O)NCc1cc(-c2ccc(Br)cc2)no1
Activity (293T [2]): 99%

COc1ccc(-c2cc(CNC(=O)[C@@H](N)Cc3ccccc3)on2)cc1
Activity (293T [2]): 106%

CCN(CC)CC(=O)NCc1cc(-c2ccco2)no1
Activity (293T [2]): 77%

CCN(CC)CC(=O)NCc1cn(-c2ccccc2)nn1
Activity (293T [2]): 46%

O=C1NC2(CCCC2)C(COc2ccccc2)O1 (stereo not given)
inhibition (293T [14]): Active
inhibition (HeLa [16]): Active

COc1ccc(-c2cc(CNC(=O)CNC(=O)OCc3ccccc3)on2)cc1
Activity (293T [2]): 148%

CCN(CC)CC(=O)NCc1cn(-c2ccc(OC)cc2[N+](=O)[O-])nn1
Activity (293T [2]): 92%

CCN(CC)CC(=O)NCc1cn(Cc2ccccc2)nn1
Activity (293T [2]): 35%

COc1ccc(-c2cc(CNC(=O)[C@@H](NC(=O)OCc3ccccc3)C(C)C)on2)cc1
Activity (293T [2]): 220%

CCN(CC)CC(=O)NCc1cc(-c2ccc(OC)c(OC)c2)no1
Activity (293T [2]): 160%

CCN(CC)CC(=O)NCc1cc(-c2ccc([N+](=O)[O-])cc2)no1
Activity (293T [2]): 30%
